In the RNAGym collection of RNA variant scans (doi:10.1126/science.aae0568) one finds yeast fitness data, which are given here for 167 variants.

B1: tRNA (parent)
chain: GUUCCGUUGGCGUAAUGGUAACGCGUCUCCCUCCUAAGGAGAAGACUGCGGGUUCGAGUCCCGUACGGAACG

Variants at the floor of the assay were thinned out.

The variants in the data set derive from B1. Put plainly: yeast fitness relative to wild type (ratio to wild type); higher = fitter; tRNA-Arg(CCU), competitive growth, 37 C, YPD. In a few lines: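 Variants of the tRNA-Arg(CCU) gene, chemically synthesised with a 3% per-site mutation rate at 69 sites, were placed at the native genomic locus in Saccharomyces cerevisiae. The pooled strains were competed in YPD at 37°C for 24 hours in six parallel replicates. Gene amplicons from the start population and from each end population were read by 100-nucleotide paired-end sequencing. Darwinian fitness relative to wild type came from changes in genotype frequencies; genotypes needed ≥ 100 starting reads, and estimates < 0.5 were set to 0.5.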
U16A C34U U47C A57U: the yeast fitness was no more than 0.5.
As for U16A C24G U47C, the yeast fitness amounted to 0.536.
For U16A C49G A69U, the yeast fitness was no more than 0.5.
In the case of U16A C55A G68A, the yeast fitness was no more than 0.5.
For the variant U16A C30A, the yeast fitness came to 0.912.
U16A C30U: the yeast fitness worked out at 0.817.
With U16A C30G, the yeast fitness turned out to be 0.567.
As for U16A C29G G41C A45U, the figure is no more than 0.5; as for U16A C30G A37C G68C, no more than 0.5; as for U16A G39A C60G A70G, no more than 0.5.
As for U16A C29U A45G C46U A69U, the figure is no more than 0.5.
Take U16A G39A A42G C55A C62U: the yeast fitness was no more than 0.5.
As for U16A C29U A37G, the figure is no more than 0.5; as for U16A C24U C33U A36U A40U, no more than 0.5.
U16A G63A G67C: the yeast fitness was no more than 0.5.
As to U16A U26C C30A, the yeast fitness was no more than 0.5.
As for U16A C34U A36G A40C G44C, the figure is no more than 0.5; as for U16A C30U G56C, no more than 0.5.
U16A C34U G38A A42U: the yeast fitness was no more than 0.5.
For the variant U16A U19A C46U, the yeast fitness turned out to be 1.
With U16A G18A C31U C66U, the yeast fitness is no more than 0.5.
For the variant U16A C30U A36U G63A, the yeast fitness is no more than 0.5.
As for U16A G18C A36G G48C, the figure is no more than 0.5.
On to U16A C24U A42U A45U U53A G56A, for which the yeast fitness was no more than 0.5.
On to U16A G38C, for which the yeast fitness was 0.749.
For U16A C22A G56A, the yeast fitness was determined as 0.696.
On to U16A C34U A57G C60A, for which the yeast fitness is no more than 0.5.
As for U16A C24U G44C C61U, the figure is 0.66; as for U16A C22G A45C, 0.607.
On to U16A G63C, for which the yeast fitness was found to be 0.676.
As for U16A U19A A45G, the figure is 0.652.
Take U16A A45G G58A: the yeast fitness worked out at 0.591.
As for U16A U19A A43C G56A, the figure is no more than 0.5; as for U16A G48A C61U, 0.706.
For the variant U16A G23A C29U C34G, the yeast fitness amounted to 0.734.
Take U16A C27G U64C C66U G67A: the yeast fitness is no more than 0.5.
On to U16A G18C A20G C22U G58C C61A, for which the yeast fitness is no more than 0.5.
As for U16A C61U, the figure is 1.02; as for U16A C61G, 0.631.
As for U16A C34A C60A, the figure is 0.574; as for U16A G23C C29U C31G U47A, no more than 0.5.
As for U16A A65C, the figure is 0.939.
For the variant U16A G17A C33A G38C A43G U53C, the yeast fitness is no more than 0.5.
As for U16A C33U G38C, the figure is 0.625; as for U16A A45U, 1; as for U16A G17A A57G C66U, no more than 0.5.
On to U16A C66A, for which the yeast fitness came out at 0.653.
As for U16A G18A C31U A69C, the figure is no more than 0.5; as for U16A C22G C34U G51A, no more than 0.5; as for U16A C30U A40C G68A, 0.594.
As for U16A C30U A40C G48C G67C, the figure is no more than 0.5; as for U16A C29G C31G C55A C62U A69C, no more than 0.5.
As for U16A G25C, the figure is 0.974.
For the variant U16A C24G U35G, the yeast fitness was no more than 0.5.
As for U16A C22U A69U, the yeast fitness was 0.64.
As for U16A U19C C33G A43G U54A, the figure is no more than 0.5.
As for U16A C27A C62G, the figure is no more than 0.5; as for U16A C34G, 0.683; as for U16A A57U, 0.732.
As for U16A A57G, the figure is 0.974; as for U16A A57C, 0.668; as for U16A C46U G68C, 0.651.
With U16A C24A C30G C34U U47C, the yeast fitness is no more than 0.5.
U16A C24U C34G G38C: the yeast fitness is no more than 0.5.
As for U16A C30A A69U, the figure is 0.979.
On to U16A C24U C34A C62A A65G, for which the yeast fitness was no more than 0.5.
As for U16A A69U, the figure is 1.03; as for U16A C22U U26C U54G, no more than 0.5; as for U16A G25C C46G, 1.07.
For the variant U16A G56A A69C, the yeast fitness was 0.753.
As for U16A G50C U54G A69C, the figure is no more than 0.5; as for U16A C27U G38A C60G A65C, no more than 0.5.
As for U16A C55G, the yeast fitness turned out to be 0.54.
As for U16A C61G A65G, the figure is no more than 0.5.
As for U16A G41C, the yeast fitness came out at 0.668.
Consider U16A C24U C55U, for which the yeast fitness turned out to be 0.913.
As for U16A C33U A36G G38C, the figure is no more than 0.5; as for U16A C30A U35G, no more than 0.5; as for U16A G18A, 0.846.
As for U16A G50A, the figure is 0.899.
As for U16A C33A U53A G63A, the figure is no more than 0.5; as for U16A C30G G50A A70G, no more than 0.5.
On to U16A C60U U64C A65C, for which the yeast fitness is no more than 0.5.
As for U16A C55A C61A, the figure is no more than 0.5; as for U16A C27U C49U, 0.61; as for U16A G17A C22G, 0.578.
As for U16A C62G, the figure is 0.867.
In the case of U16A G23C C29U G58A, the yeast fitness was no more than 0.5.
As for U16A A45G G50A, the figure is no more than 0.5; as for U16A C49G, 0.769; as for U16A G23A C29U C34G G58A, no more than 0.5.
As for U16A G39A A42G C55A C62A C66U, the yeast fitness was found to be 0.528.
For U16A U19C G56A, the yeast fitness is 0.68.
As for U16A C27G C49A A69G, the figure is 0.532; as for U16A G52A, 0.827; as for U16A G39A C46G, 0.695.
As for U16A G68A A70C, the figure is 0.606; as for U16A G68A, 1.08.
As for U16A G68U, the figure is 0.837; as for U16A U19A C46U U64C, 0.74.
As to U16A C31A A69C, the yeast fitness came to 0.633.
Turning to U16A G17U G18C G48C, the yeast fitness was 0.764.
Turning to U16A C24U G44C, the yeast fitness was determined as 0.6.
As for U16A G25A U32C, the figure is 0.889; as for U16A G67C, 0.769; as for U16A G23C C29U C31G A57C, no more than 0.5.
Regarding U16A C30U A40C, the yeast fitness was no more than 0.5.
As for U16A G48C C66U, the yeast fitness amounted to 0.705.
In the case of U16A G23C C29G G50A A65G, the yeast fitness came to 0.751.
As for U16A G18C G50A A57C, the figure is no more than 0.5.
As for U16A G23C, the figure is 0.699; as for U16A G18A C31G, 0.527.
For the variant U16A G18U C29G C30G C46G, the yeast fitness is no more than 0.5.
With U16A C46U, the yeast fitness was found to be 1.04.
As for U16A C46A, the figure is 0.92.
As for U16A C22A C66U, the figure is 0.675; as for U16A C46A A69U, 0.715.
Regarding U16A C29G C46U C49U U59G A65U G68A, the yeast fitness came to 0.537.
As for U16A C30A A43C, the figure is 1.04; as for U16A C55A A70U, 0.542.
As for U16A C31A C33G G38A, the figure is no more than 0.5; as for U16A C33G A36U, 0.57.
U16A G38A A65G C66G: the yeast fitness was no more than 0.5.
On to U16A U26C A70U, for which the yeast fitness came out at 0.558.
As for U16A C30G G44C C61A, the figure is no more than 0.5.
As for U16A G18C G39A G52A, the figure is no more than 0.5; as for U16A U26C C31A C33A U35C U47A, no more than 0.5; as for U16A C31A C34G, no more than 0.5.
In the case of U16A C22A C29U A36G A45C, the yeast fitness is no more than 0.5.
As for U16A C33G G58A G68C, the figure is no more than 0.5; as for U16A C31A A65C, no more than 0.5.
As for U16A C33G, the figure is 0.612; as for U16A G17C C61G A70C, no more than 0.5.
As for U16A U26A, the figure is 0.974; as for U16A C31A C33A U35C U47A, no more than 0.5; as for U16A G23C U32C C33U, no more than 0.5.
As to U16A G18U A37C C60A A70G, the yeast fitness is no more than 0.5.
In the case of U16A C55U C61G A65G, the yeast fitness was no more than 0.5.
Regarding U16A C29G A42G C46G A65U, the yeast fitness is no more than 0.5.
As for U16A G63C A65G, the figure is no more than 0.5; as for U16A C31G A69U, 0.601.
As to U16A C61G C66G, the yeast fitness was no more than 0.5.
On to U16A G18C A20G C22U A65C, for which the yeast fitness was no more than 0.5.
As for U16A C30G G44C, the figure is no more than 0.5.
U16A U19C C46A A57G C61A A70C: the yeast fitness is 0.656.
Consider U16A G17A C22G C49U C61U G68C, for which the yeast fitness was no more than 0.5.
As for U16A C30G A40G U54C, the figure is no more than 0.5; as for U16A C60A, 0.668; as for U16A C34A A40U G44A G63A, no more than 0.5.
For U16A C33G C66G, the yeast fitness is no more than 0.5.
As to U16A G23C U26A C29U A42U G48A, the yeast fitness worked out at 0.557.
As for U16A G18C U35A C55G A69G, the figure is 0.64; as for U16A A45C G63C U64C C66U, no more than 0.5; as for U16A C30U A42U, 0.618.
As for U16A C31U, the figure is 0.979; as for U16A C31A, 0.645; as for U16A C24G A43C G63A, no more than 0.5.
As for U16A G25A U28A, the figure is no more than 0.5; as for U16A C22U U28C U32C A42G C55G, no more than 0.5; as for U16A C46U C55A, no more than 0.5.
As to U16A C24U C30G U35A C49A G67C, the yeast fitness stood at 0.751.
As for U16A A57C C66U A69C, the figure is no more than 0.5.
Regarding U16A G58A, the yeast fitness stood at 0.859.
As for U16A C22G U26C C34G A37C A40U A45G C62A, the figure is no more than 0.5; as for U16A G58C C61A, no more than 0.5; as for U16A G52A A70C, no more than 0.5.
As for U16A U19G C33U A40C G41A A43C C60U C61G, the figure is no more than 0.5.
